Assay results: ChEMBL document CHEMBL1135805 (J Med Chem, 2002)
pEC50, pIC50: −log10 of the molar value.

What was measured:
Breast cancer cell line [1] = experiment: Potency relative to progesterone in reducing the difference in reversing of [3H]VBL accumulation between MDA-435/LCC6 and MDA-435/LCC6-MDRI cells; type: functional, Homo sapiens
Method in brief: (§1)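 They were then given test compound at five concentrations plus DOX (4 μM) or [³H] VBL (5 nM) for 3 h, in triplicate, and washed with ice-cold 0.15 M NaCl. DOX was extracted in 20% TCA and read by fluorescence (ex 500/em 580 nm); VBL was counted by scintillation. Values were corrected for cell number. EC50 is the concentration halving the accumulation difference between the two lines, interpolated from dose-response curves. […] Mean ± SE, ≥3 experiments.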

[2] = Growth inhibitory activity on MDA-435/LCC6-MDRI ([…]) human breast cancer cells.; type: functional, cell-based; details: Cancer cell lines
Method in brief: (§2)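 MDA435/LCC6 (Pgp-negative) and MDA435/LCC6^MDR1 (Pgp-positive) cells were plated 24 h, then exposed 5 days to test agents at a range of concentrations in growth medium. Cells were fixed and stained with 0.5% crystal violet in 25% methanol, and dye was eluted in 0.1 M sodium citrate/25% methanol and read at 540 nm. […] Mean ± SE, ≥3 experiments.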

Breast cancer cell line [3] = experiment: Concentration that reduces the difference in reversal of DOX accumulation between MDA-435/LCC6 and MDA-435/LCC6-MDRI cells by 50%.; type: functional, cell-based; details: Homo sapiens; method in brief: as §1
Breast cancer cell line [4] = experiment: Concentration that reduces difference in reversal of [3H]VBL accumulation between MDA-435/LCC6 and MDA-435/LCC6-MDRI cells by 50%; type: functional, cell-based; details: Homo sapiens
Method in brief: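 They were then given test compound at five concentrations plus DOX (4 μM) or [³H] VBL (5 nM) for 3 h, in triplicate, and washed with ice-cold 0.15 M NaCl. Values were corrected for cell number. EC50 is the concentration halving the accumulation difference between the two lines, interpolated from dose-response curves. Mean ± SE, ≥3 experiments.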

Breast cancer cell line [5] = experiment: Ratio of effect of compound on VBL accumulation (antiPgp activity) to its intrinsic cellular toxicity;; type: functional, Homo sapiens
Breast cancer cell line [6] = experiment: To estimate the extent of resistance conferred by Pgp, the ratio of IC50 in MDA-435/LCC6-MDR1 and MDA-435/LCC6 cells (relative resistance of Pgp-positive cells) was used; type: functional, Homo sapiens
Method in brief: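 Retrovirally MDR1-transduced MDA435/LCC6^MDR1 and parental MDA435/LCC6 cells, 24 h after plating, exposed 5 days to graded agent concentrations. Fixed/stained with 0.5% crystal violet in 25% methanol, dye extracted in 0.1 M sodium citrate/25% methanol, A540. IC50 = concentration halving cell density versus untreated, interpolated.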

[7] = Potency relative to progesterone in reversing of DOX accumulation in MDA-435/LCC6 (Pgp-negative) cells.; type: functional, Homo sapiens
Method in brief: (§3)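 Test compound at five concentrations was added with DOX (4 μM) or [³H] VBL (5 nM) for 3 h, in triplicate. Cells were washed in ice-cold 0.15 M NaCl. DOX was measured fluorometrically after TCA extraction and VBL by scintillation, both normalized to cell number. Pgp-specific EC50 values were corrected for these effects.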

[8] = Effect on reversal of DOX accumulation in MDA-435/LCC6 (Pgp-negative) cells.; type: functional; details: Homo sapiens; method in brief: as §3
[9] = Effect on reversal of [3H]- VBL accumulation in MDA-435/LCC6 (Pgp-negative) cells.; type: functional; details: Homo sapiens; method in brief: as §3
[10] = Potency relative to progesterone in reversing of [3H]- VBL accumulation in MDA-435/LCC6 (Pgp-negative) cells.; type: functional, Homo sapiens; method in brief: as §3
Breast cancer cell line [11] = experiment: Potency relative to progesterone in reducing the difference in reversal of DOX accumulation between MDA-435/LCC6 and MDA-435/LCC6-MDRI cells; type: functional, Homo sapiens; method in brief: as §1
Breast cancer cell line [12] = experiment: Ratio of effect of compound on DOX accumulation (antiPgp activity) to its intrinsic cellular toxicity;; type: functional, Homo sapiens
Method in brief: (§4)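 Ratio IC50/EC50 of crystal violet cytotoxicity (5-day exposure) IC50 to the EC50 for DOX or [³H] VBL accumulation (3 h, 4 μM DOX or 5 nM VBL) in MDA435/LCC6 and MDA435/LCC6^MDR1 cells. Where no IC50 was reached, the highest non-toxic concentration tested, limited by solubility, was used.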

[13] = Growth inhibitory activity on MDA-435/LCC6 ([…]) human breast cancer cells.; type: functional, cell-based; details: Cancer cell lines; method in brief: as §2
[14] = molecular target: ATP-dependent translocase ABCB1 (Homo sapiens, UniProt P08183); experiment: TP_TRANSPORTER: reversal of Vinblastine accumulation (Vinblastine: 0.005 uM) in MDA435/LCC6 MDR1 cells; type: functional, cell-based, MDA-MB-435/LCC6 MDR1
Chain of ATP-dependent translocase ABCB1 (P08183 whole entry): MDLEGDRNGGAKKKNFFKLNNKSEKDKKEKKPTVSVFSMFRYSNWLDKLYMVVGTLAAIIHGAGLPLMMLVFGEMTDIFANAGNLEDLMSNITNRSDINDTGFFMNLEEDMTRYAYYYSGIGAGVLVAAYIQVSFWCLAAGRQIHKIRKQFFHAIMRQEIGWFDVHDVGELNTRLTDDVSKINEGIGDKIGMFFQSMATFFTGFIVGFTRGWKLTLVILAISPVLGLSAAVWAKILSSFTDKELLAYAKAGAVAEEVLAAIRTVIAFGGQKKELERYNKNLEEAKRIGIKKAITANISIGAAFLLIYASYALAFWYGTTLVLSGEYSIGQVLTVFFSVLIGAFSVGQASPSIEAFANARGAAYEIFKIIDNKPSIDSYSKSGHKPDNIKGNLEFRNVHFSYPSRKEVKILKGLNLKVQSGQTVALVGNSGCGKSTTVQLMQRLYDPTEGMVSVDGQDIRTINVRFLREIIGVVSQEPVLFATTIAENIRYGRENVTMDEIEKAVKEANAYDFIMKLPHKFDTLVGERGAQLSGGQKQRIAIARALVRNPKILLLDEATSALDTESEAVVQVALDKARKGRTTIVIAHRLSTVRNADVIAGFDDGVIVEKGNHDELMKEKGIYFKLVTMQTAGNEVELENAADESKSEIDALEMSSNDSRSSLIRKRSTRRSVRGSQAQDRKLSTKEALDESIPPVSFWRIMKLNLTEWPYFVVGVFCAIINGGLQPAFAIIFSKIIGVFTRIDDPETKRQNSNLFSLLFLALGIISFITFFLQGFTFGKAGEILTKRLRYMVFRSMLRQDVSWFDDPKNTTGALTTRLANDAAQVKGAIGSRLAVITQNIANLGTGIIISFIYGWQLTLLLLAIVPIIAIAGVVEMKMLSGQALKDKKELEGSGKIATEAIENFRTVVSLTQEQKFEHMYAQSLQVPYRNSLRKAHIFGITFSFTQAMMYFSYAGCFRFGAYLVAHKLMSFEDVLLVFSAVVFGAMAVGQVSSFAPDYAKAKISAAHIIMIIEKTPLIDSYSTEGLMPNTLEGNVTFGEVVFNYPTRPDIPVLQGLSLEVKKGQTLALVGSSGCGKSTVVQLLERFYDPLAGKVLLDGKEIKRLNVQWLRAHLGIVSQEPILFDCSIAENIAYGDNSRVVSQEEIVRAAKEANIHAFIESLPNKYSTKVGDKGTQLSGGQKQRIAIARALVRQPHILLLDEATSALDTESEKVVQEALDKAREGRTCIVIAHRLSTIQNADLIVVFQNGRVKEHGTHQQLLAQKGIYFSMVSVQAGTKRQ
Method in brief: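 VBL (5 nM) with test compound at five concentrations, in triplicate. Cells were rinsed with ice-cold 0.15 M NaCl and PBS, dried, trypsinized, and counted by scintillation; accumulation was corrected for cell number.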

[15] = Growth inhibitory activity on MDA-435/LCC6-MDRI ([…]) human breast cancer cells; type: functional, cell-based; details: Cancer cell lines
Method in brief: (§5)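 Cells exposed 24 h after plating to test agents at several concentrations for 5 days. Crystal violet (0.5% in 25% methanol) fix/stain, dye extracted in 0.1 M sodium citrate/25% methanol, absorbance at 540 nm as percent of untreated controls.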

Breast cancer cell line [16] = experiment: Ratio of effect of compound on VBL accumulation (antiPgp activity) to its intrinsic cellular toxicity; type: functional, Homo sapiens; method in brief: as §4
[17] = Growth inhibitory activity on MDA-435/LCC6 ([…]) human breast cancer cells; type: functional, cell-based; details: Cancer cell lines; method in brief: as §5
[18] = Potency relative to progesterone in reversing of DOX accumulation in MDA-435/LCC6 (Pgp-negative)cells; Not determined; type: functional, Homo sapiens
Breast cancer cell line [19] = experiment: Ratio of effect of compound on DOX accumulation (antiPgp activity) to its intrinsic cellular toxicity; type: functional, Homo sapiens; method in brief: as §4
Breast cancer cell line [20] = experiment: Concentration that reduces the difference in reversal of DOX accumulation between MDA-435/LCC6 and MDA-435/LCC6-MDRI cells by 50%; type: functional, cell-based; details: Homo sapiens
Method in brief: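 Ice-cold NaCl wash, overnight 20% TCA extraction at 4 °C in dark, fluorescence ex 500/em 580 nm against DOX standard curve, normalized to cell number.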

| Compound | pEC50 (Breast cancer cell line [3]) | pEC50 [9] | pEC50 [14] | Relative potency (Breast cancer cell line [1]) | pIC50 [2] | pEC50 (Breast cancer cell line [4]) | Ratio (Breast cancer cell line [5]) | Relative resistance (Breast cancer cell line [6]) | Relative potency [7] | pEC50 [8] | Relative potency [10] | Relative potency (Breast cancer cell line [11]) | Ratio (Breast cancer cell line [12]) | pIC50 [13] | pIC50 [15] | Ratio (Breast cancer cell line [16]) | pIC50 [17] | Relative potency [18] | Ratio (Breast cancer cell line [19]) | pEC50 (Breast cancer cell line [20]) |
| --- | --- | --- | --- | --- | --- | --- | --- | --- | --- | --- | --- | --- | --- | --- | --- | --- | --- | --- | --- | --- |
| CC(=O)[C@H]1CCC2C3C(CC[C@@]21C)[C@@]1(C)CCC(=O)C=C1C[C@H]3Sc1ccc(NC(=O)NS(=O)(=O)c2ccc(C)cc2)cc1 (stereo partly drawn) | 4.83 | 4.48 |  | 0.5 | 4.42 | 4.46 | 0.7 | 1.7 | 1.1 | 4.43 | 0.6 | 1.5 | 0.6 | 4.66 |  |  |  |  |  |  |
| CCNC(=O)Nc1ccc(S[C@@H]2CC3=CC(=O)CC[C@]3(C)C3CC[C@]4(C)C(C(C)=O)CCC4C32)cc1 (stereo partly drawn) | 6.15 | 5.82 |  | 14.2 |  | 5.89 |  |  |  | 6.00 | 14 | 31.3 | >20 |  | < 4.70 | >13.3 | < 4.70 | 42.7 |  |  |
| CC(=O)[C@H]1CCC2C3C(CC[C@@]21C)[C@@]1(C)CCC(=O)C=C1C[C@H]3Sc1ccc(NC(=O)N[C@H](C)c2ccccc2)cc1 (stereo partly drawn) | 6.22 | 6.15 |  | 24.5 |  | 6.10 |  |  | 44.8 | 6.05 | 28.2 | 37.2 |  |  | < 4.70 | >28.6 | < 4.70 |  | >22.2 |  |
| COc1ccc(CCN(C)CCCC(C#N)(c2ccc(OC)c(OC)c2)C(C)C)cc1OC (stereo not drawn) | 5.62 |  |  |  | 4.20 | 5.92 |  |  |  | 5.39 |  |  |  | 4.18 |  |  |  |  |  |  |
| CC(=O)[C@H]1CC[C@H]2[C@@H]3CCC4=CC(=O)CC[C@]4(C)[C@H]3CC[C@]12C [PROGESTERONE] |  | 4.68 |  |  | 4.44 | 4.73 |  |  |  | 4.37 |  |  |  | 4.56 |  |  |  |  |  | 4.65 |

The next lines start with results.

| pEC50 (Breast cancer cell line [3]) | pEC50 [9] | pEC50 [14] | Compound | Relative potency (Breast cancer cell line [1]) | pIC50 [2] | pEC50 (Breast cancer cell line [4]) | Ratio (Breast cancer cell line [5]) | Relative resistance (Breast cancer cell line [6]) | Relative potency [7] | pEC50 [8] | Relative potency [10] | Relative potency (Breast cancer cell line [11]) | Ratio (Breast cancer cell line [12]) | pIC50 [13] | pIC50 [15] | Ratio (Breast cancer cell line [16]) | pIC50 [17] | Relative potency [18] | Ratio (Breast cancer cell line [19]) | pEC50 (Breast cancer cell line [20]) |
| --- | --- | --- | --- | --- | --- | --- | --- | --- | --- | --- | --- | --- | --- | --- | --- | --- | --- | --- | --- | --- |
| 6.22 | 6.05 |  | CC(=O)C1CCC2C3C(CC[C@]12C)[C@@]1(C)CCC(=O)C=C1C[C@H]3Sc1ccc(NC(=O)NCCCl)cc1 (stereo partly drawn) | 22.5 | 5.14 | 6.10 | 3.6 | 2.2 | 60.2 | 6.15 | 23.5 | 40.5 | 3.2 | 5.49 |  |  |  |  |  |  |
|  |  | 6.15 | CC(=O)C1CC[C@H]2[C@@H]3[C@H](Sc4ccc(NC(=O)N[C@H](C)c5ccccc5)cc4)CC4=CC(=O)CC[C@]4(C)[C@H]3CC[C@]12C (stereo partly drawn) |  |  |  |  |  |  |  |  |  |  |  |  |  |  |  |  |  |
| 6.30 |  |  | C/C=C/C[C@@H](C)[C@@H](O)[C@H]1C(=O)N[C@@H](CC)C(=O)N(C)CC(=O)N(C)[C@@H](CC(C)C)C(=O)N[C@@H](C(C)C)C(=O)N(C)[C@@H](CC(C)C)C(=O)N[C@@H](C)C(=O)N[C@H](C)C(=O)N(C)[C@@H](CC(C)C)C(=O)N(C)[C@@H](CC(C)C)C(=O)N(C)[C@@H](C(C)C)C(=O)N1C [CYCLOSPORINE] |  |  |  |  |  |  |  |  |  |  |  |  |  |  |  |  |  |
